Laboratory results taken from paper PMC10520980 (European journal of medicinal chemistry, 2022).
Read-outs that look alike come from different tables or passages of the source.

Key:
[1] = biological target: T1, NTMT1 (Homo sapiens, UniProt Q9BV86); conditions: read-out: cellular IC50; HCT116; cited from earlier work
T1 sequence (Q9BV86 1-223): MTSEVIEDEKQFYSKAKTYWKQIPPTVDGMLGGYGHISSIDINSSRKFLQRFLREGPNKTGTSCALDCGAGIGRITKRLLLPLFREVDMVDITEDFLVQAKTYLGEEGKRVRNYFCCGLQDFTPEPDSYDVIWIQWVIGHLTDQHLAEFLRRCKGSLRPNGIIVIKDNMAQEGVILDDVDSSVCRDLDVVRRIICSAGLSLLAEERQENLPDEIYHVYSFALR

[2] = biological target: T1, NTMT1; conditions: read-out: cellular IC50; HT29; cited from earlier work
[3] = biological target: T1, NTMT1; assay: Degradation of NTMT1 in HCT116; assay type: cell-based; conditions: for fold less potent than degrader 1 (DC50): HCT116; for DC50: read-out: DC50, NTMT1 degradation, HCT116, 24 h, Western blot
How it was run: (§1)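 Cells were seeded at 8×10^4 per well, grown 24 h, then treated with graded concentrations for 24 h or at 50 μM over a time course, with DMSO control. Lysis was in Tris pH 8.0/NaCl/NP-40/Triton buffer, followed by BCA. 20 μg protein was run on 10% SDS-PAGE with PVDF transfer. Membranes were probed with rabbit anti-NTMT1 and anti-β-actin overnight at 4 °C, then chemiluminescence. Densitometry was normalised to DMSO, and DC50 was derived from these values. Triplicates.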

[4] = biological target: T1, NTMT1; assay: Degradation of NTMT1 in HT29; assay type: cell-based; conditions: for DC50: read-out: DC50, NTMT1 degradation, HT29, 24 h, Western blot
How it was run: as §1

[5] = tested on: NTMT1 and NTMT2; conditions: cited from earlier work
[6] = biological target: NTMT2 (Homo sapiens, UniProt Q5VVY1); assay: Selectivity: NTMT2 protein level in HCT116 and HT29; assay type: cell-based; conditions: 24 h
How it was run: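 HCT116 and HT29 cells were treated with a range of degrader concentrations for 24 h. Lysates were resolved by SDS-PAGE, and NTMT1, NTMT2 and β-actin band regions were cut from the same membrane. These were probed with rabbit anti-NTMT1, anti-NTMT2 and anti-actin, then goat anti-rabbit secondary and chemiluminescence. Triplicates.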

[7] = tested on: eGFP; assay: Control with plasmid expressing only eGFP in HCT116; assay type: cell-based, human; conditions: HCT116, 100 μM, 24 h
[8] = tested on: calreticulin (CALR); assay: CALR expression by Western blot; assay type: cell-based, human; conditions: HCT116, 25 μM, 24 h
How it was run: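 HCT116 cells were treated at 25 μM for 24 h alongside the inhibitor comparator. Cells were lysed at 4 °C for 1 h in Tris pH 8.0/NaCl/NP-40/Triton X-100 buffer with protease inhibitor, and protein was quantified by BCA. 10 μg protein was run on 8% SDS-PAGE and transferred to PVDF. Blots were probed with rabbit anti-CALR and anti-β-actin, detected by chemiluminescence and quantified by densitometry. Triplicates.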

[9] = biological target: NTMT1-eGFP fusion protein (Homo sapiens, UniProt Q9BV86); assay: NTMT1 degradation visualized by fluorescence; assay type: cell-based; conditions: HCT116, 100 μM, 24 h
How it was run: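 HCT116 cells were seeded at 1.5×10^5 per well. After 12 h they were transfected with pEGFP-n1-NTMT1 or empty pEGFP-n1 using Lipofectamine 3000 in reduced-serum medium with 20% FBS, for 8 h. Cells recovered 24 h in complete medium, then received 100 μM degrader or DMSO for 24 h. The GFP fusion was imaged on an inverted fluorescence microscope.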

[10] = tested on: ntmt1 KO HCT116 cells; assay: Cell proliferation assay; assay type: cell-based, human; conditions: ntmt1 KO HCT116, various concentrations, 72 h
[11] = tested on: HCT116; assay: Cytotoxicity, WST-8 assay, HCT116; assay type: cell-based, human; conditions: HCT116, up to 64 μM, 24 h
How it was run: (§2)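 Cells were seeded at 5×10^3 per well and cultured 24 h. They were then exposed to a range of test compound concentrations or DMSO vehicle. A solution of 5 mM WST-8 plus 0.2 mM 1-methoxyphenazinium salt in 150 mM NaCl was added, followed by 3 h at 37 °C in 5% CO₂. Absorbance was read at 490 nm. Triplicates.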

[12] = tested on: HT29; assay: Cytotoxicity, WST-8 assay, HT29; assay type: cell-based, human; conditions: HT29, up to 64 μM, 24 h
How it was run: as §2

NTMT2, sequence (Q5VVY1 whole entry): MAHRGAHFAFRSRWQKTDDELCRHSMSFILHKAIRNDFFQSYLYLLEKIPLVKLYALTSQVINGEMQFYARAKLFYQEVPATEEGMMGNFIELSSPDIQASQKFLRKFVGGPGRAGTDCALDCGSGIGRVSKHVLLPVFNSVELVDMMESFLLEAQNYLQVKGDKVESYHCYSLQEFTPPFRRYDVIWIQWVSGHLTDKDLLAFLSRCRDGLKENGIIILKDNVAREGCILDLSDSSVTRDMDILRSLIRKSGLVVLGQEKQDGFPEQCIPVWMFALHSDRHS

Row | SMILES | fold less potent than degrader 1 (DC50) [3] [fold] | DC50 [3] [µM] | DC50 [4] [µM] | antiproliferative effect on ntmt1 KO cells [10] | cytotoxicity (cell viability, WST-8) [11] | cytotoxicity (cell viability, WST-8) [12] | other results
1 | NCCCC[C@H](NC(=O)[C@@H]1CCCN1C(=O)Cc1cccc2ccccc12)C(=O)Nc1ccccc1C(N)=O [DC541, (S)-N-((S)-6-amino-1-((2-carbamoylphenyl)amino)-1-oxohexan-2-yl)-1-(2-(naphthalen-1-yl)acetyl)pyrrolidine-2-carboxamide] | – | – | – | – | – | – | IC50 [1]: > 100 µM; IC50 [2]: ~30 µM
2 | Cc1ncsc1-c1ccc(CNC(=O)[C@@H]2C[C@@H](O)CN2C(=O)[C@H](C(C)C)N2Cc3ccccc3C2=O)c(OCCOCCOCCOCCNC(=O)c2ccccc2NC(=O)[C@H](CCCCN)NC(=O)[C@@H]2CCCN2C(=O)Cc2cccc3ccccc23)c1 [degrader 3, (2S,4R)-N-(2-((1-(2-((S)-6-amino-2-((S)-1-(2-(naphthalen-1-yl)acetyl)pyrrolidine-2-carboxamido)hexanamido)phenyl)-1-oxo-5,8,11-trioxa-2-azatridecan-13-yl)oxy)-4-(4-methylthiazol-5-yl)benzyl)-4-hydroxy-1-((S)-3-methyl-2-(1-oxoisoindolin-2-yl)butanoyl)pyrrolidine-2-carboxamide] | ≥ 9 | 66.4 | 53.7 | – | – | – | –
3 | NCCCC[C@H](NC(=O)[C@@H]1CCCN1C(=O)Cc1ccc(O)cc1)C(=O)N[C@@H](CCCN=C(N)N)C(N)=O [BM30] | – | – | – | – | – | – | selectivity toward NTMT1 and NTMT2 [5]: nonselective inhibitor
4 | Cc1ncsc1-c1ccc(CNC(=O)[C@@H]2C[C@@H](O)CN2C(=O)[C@H](C(C)C)N2Cc3ccccc3C2=O)c(OCCNC(=O)c2ccccc2NC(=O)[C@H](CCCCN)NC(=O)[C@@H]2CCCN2C(=O)Cc2cccc3ccccc23)c1 [degrader 1, (2S,4R)-N-(2-(2-(2-((S)-6-amino-2-((S)-1-(2-(naphthalen-1-yl)acetyl)pyrrolidine-2-carboxamido)hexanamido)benzamido)ethoxy)-4-(4-methylthiazol-5-yl)benzyl)-4-hydroxy-1-((S)-3-methyl-2-(1-oxoisoindolin-2-yl)butanoyl)pyrrolidine-2-carbox amide] | – | 7.53 | 18.1 | neither compound displayed an antiproliferative effect | No significant cytotoxicity | No significant cytotoxicity | NTMT1 degradation after pre-treatment with proteasome inhibitor MG-132 ([3]; HCT116, 1 μM MG-132 for 2 h, then 50 μM compound 24 h): completely abolished; NTMT1 level (Western blot) ([3]; HCT116, 25 μM, 24 h): almost depleted; NTMT1 level within 24 h ([3]; HCT116, 50 μM, 24 h): almost completely depleted; degradation of NTMT2 ([6]; HCT116, various concentrations): cannot induce degradation of NTMT2; degradation of NTMT2 ([6]; HT29, various concentrations): cannot induce degradation of NTMT2; fluorescence of eGFP only (control plasmid) [7]: did not show obvious reduction of fluorescence; CALR expression relative to inhibitor 4 (Western blot) [8]: ~ 1.4 fold; fluorescence of NTMT1-eGFP fusion protein [9]: most fluorescence signals were lost; onset of pronounced change of NTMT1 levels ([4]; HT29, 50 μM): not observed until 6 h
5 | Cc1ncsc1-c1ccc(CNC(=O)[C@@H]2C[C@H](O)CN2C(=O)[C@H](C(C)C)N2Cc3ccccc3C2=O)c(OCCNC(=O)c2ccccc2NC(=O)[C@H](CCCCN)NC(=O)[C@@H]2CCCN2C(=O)Cc2cccc3ccccc23)c1 [inhibitor 4, (2S,4S)-N-(2-(2-(2-((S)-6-amino-2-((S)-1-(2-(naphthalen-1-yl)acetyl)pyrrolidine-2-carboxamido)hexanamido)benzamido)ethoxy)-4-(4-methylthiazol-5-yl)benzyl)-4-hydroxy-1-((S)-3-methyl-2-(1-oxoisoindolin-2-yl)butanoyl)-pyrrolidine-2-carboxamide] | – | – | – | neither compound displayed an antiproliferative effect | No significant cytotoxicity | No significant cytotoxicity | NTMT1 level relative to DMSO control ([3]; HCT116, 50 μM, 24 h): unable to reduce NTMT1 levels; NTMT1 level relative to DMSO control ([4]; HT29, 50 μM, 24 h): unable to reduce NTMT1 levels
6 | Cc1ncsc1-c1ccc(CNC(=O)[C@@H]2C[C@@H](O)CN2C(=O)[C@H](C(C)C)N2Cc3ccccc3C2=O)c(OCCOCCNC(=O)c2ccccc2NC(=O)[C@H](CCCCN)NC(=O)[C@@H]2CCCN2C(=O)Cc2cccc3ccccc23)c1 [degrader 2, (2S,4R)-N-(2-(2-(2-(2-((S)-6-amino-2-((S)-1-(2-(naphthalen-1-yl)acetyl)pyrrolidine-2-carboxamido)hexanamido)benzamido)ethoxy)ethoxy)-4-(4-methyl-thiazol-5-yl)benzyl)-4-hydroxy-1-((S)-3-methyl-2-(1-oxoisoindolin-2-yl)butanoyl)pyrrolidine-2-carboxamide] | ≥ 9 | 79.7 | 53.7 | – | – | – | –
